Assay [1] can be described thus: inhibitors of TNFa-induced NFkB p65 translocation, primary screen, imaging, HUVEC, MLSMR starter and 10KST1 sets (AID 438;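 active = inhibition above 20% together with a positive visual image hit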;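 note: compound added about 3h40 before a 20 min TNFalpha stimulation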;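 for inhibition: signal is the nuclear over cytoplasmic p65 intensity ratio per well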). The conditions noted are these: HUVEC TNFa-induced p65 nuclear translocation; cell count: measured here: nuclei count (cytotoxicity indicator), at 2.08 µM; inhibition: at 2 µM, stronger effect = higher value, 0% TNFa-plus-vehicle, 100% no-TNFa wells.
A short description of assay [2]: endothelial E-selectin expression blockers – imaging, HUVEC, immunofluorescence, MLSMR starter and 10KST1 sets, primary screen (AID 487).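 For inhibition: signal is fraction of cell area covered by stained E-selectin grains.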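 For nuclei count: 100% = median nuclei count of all wells on the same plate.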 The conditions noted are these: HUVEC TNFalpha-induced E-selectin immunofluorescence imaging, at 2 µM; inhibition: stronger effect = higher value; nuclei count: measured here: cell number, toxicity.
A short description of assay [3]: Primary imaging screen for DUSP6 inhibitors that restore phospho-Erk in transfected HeLa cells, chemical complementation (AID 609;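 active = compounds giving at least 50% inhibition in the cell-based MKP-3 phosphatase rescue imaging test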;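 for inhibition: phospho-Erk level distribution per well compared with pooled transfected vehicle control wells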). The settings on record: HeLa MKP-3 transfected, phospho-Erk imaging KS statistic, at 10 µM, cells stimulated with TPA for 15 min.
In assay [4] the target is Dual specificity protein phosphatase 6 (Homo sapiens) (UniProt Q16828). The description is as above. The settings on record: HeLa MKP-3 transfected, phospho-Erk imaging KS statistic; at 10 µM; stronger effect = higher value; cells stimulated with TPA for 15 min.
Sequence of Dual specificity protein phosphatase 6 (Homo sapiens) (Q16828 whole entry, looked up): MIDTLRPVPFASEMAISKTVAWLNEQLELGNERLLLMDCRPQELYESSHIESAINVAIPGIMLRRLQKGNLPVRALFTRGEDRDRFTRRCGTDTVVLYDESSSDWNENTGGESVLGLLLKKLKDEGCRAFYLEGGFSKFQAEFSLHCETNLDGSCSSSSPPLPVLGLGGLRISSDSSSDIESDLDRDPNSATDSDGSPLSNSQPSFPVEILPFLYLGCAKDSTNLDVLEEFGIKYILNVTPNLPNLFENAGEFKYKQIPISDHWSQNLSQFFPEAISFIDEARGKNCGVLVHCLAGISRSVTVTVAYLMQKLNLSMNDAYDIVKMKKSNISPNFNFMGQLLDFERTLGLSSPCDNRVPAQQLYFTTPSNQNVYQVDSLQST
Assay [5] addresses Voltage-gated potassium channel subunit beta-2 (Rattus norvegicus) (UniProt P62483). Kind of assay: inhibitors of rat Kvbeta2 reductase activity – biochemical, NADPH fluorescence, primary screen (AID 622;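 active = fluorescence slope higher than the sample average by over 3 SD, cut at about -0.22 in these data, passing the limit was not always enough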;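 note: slope of raw intensity against log time taken from 70 to 1610 s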). The conditions noted are these: recombinant KvBeta, 4-cyanobenzaldehyde reduction, at 10 µM, stronger effect = higher value.
For assay [6] the target is unchanged. Kind of assay: enhancers of rat Kvbeta2 NADPH turnover – biochemical, NADPH fluorescence, primary screen (AID 623;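 active = NADPH fluorescence slope more negative than the mean of all samples by about 3 SD, 99.7% confidence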;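 note: fluorescence intensity change per second fitted from 20 to 320 s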). The conditions noted are these: Recombinant KvBeta, NADPH fluorescence decrease slope, 10 min; at 10 µM; stronger effect = lower value.
The target of assay [7] is Alpha-2C adrenergic receptor (Homo sapiens) (UniProt P18825). Briefly: compounds altering alpha2C-coupled GIRK flux – cell-based, HEK293 alpha2C/GIRK1/2, thallium flux, primary screen (AID 624;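 active = fluorescence slope after compound addition differing from the mean of all screened samples at 99.7% confidence, in either direction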;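 note: slope of fluorescence ratio to pre-addition baseline per second over 15 to 24 s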). The settings on record: thallium flux BTC fluorescence, at 10 µM, actives lie on both sides.
Sequence of Alpha-2C adrenergic receptor (Homo sapiens) (P18825 whole entry, looked up): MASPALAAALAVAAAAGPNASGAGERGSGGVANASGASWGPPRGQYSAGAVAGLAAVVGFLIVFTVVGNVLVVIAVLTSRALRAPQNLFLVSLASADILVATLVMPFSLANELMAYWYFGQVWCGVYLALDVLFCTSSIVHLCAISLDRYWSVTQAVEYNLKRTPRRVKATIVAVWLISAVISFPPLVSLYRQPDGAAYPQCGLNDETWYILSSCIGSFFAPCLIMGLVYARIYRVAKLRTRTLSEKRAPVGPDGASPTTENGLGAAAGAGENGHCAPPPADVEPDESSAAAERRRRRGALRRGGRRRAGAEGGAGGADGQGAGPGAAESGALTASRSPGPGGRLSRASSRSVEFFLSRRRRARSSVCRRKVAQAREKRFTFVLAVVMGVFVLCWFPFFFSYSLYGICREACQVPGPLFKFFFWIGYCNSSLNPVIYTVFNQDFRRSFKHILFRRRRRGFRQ
The nature of assay [8]: inhibitors of larval lipid processing in zebrafish, primary screen, whole organism, PED6 fluorescence, gall bladder and intestine (AID 686;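 active = a full or partial loss of lipid-probe fluorescence in the fish gall bladder, intestine or both, judged by eye; inactive = no fluorescence loss, or compound toxic to the fish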;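 note: larvae 5 to 7 days old with five fish per well; signal comes from phospholipase A2 cleavage of quenched PED6 carried via bile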). The settings on record: Zebrafish larvae PED6 lipid processing, fluorescence scoring; screened at 20 µM (by protocol). In outline:
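Incubation: overnight exposure of larvae to compound plus PED6 / Test system: live zebrafish larvae aged 5-7 days, whole organism / Amount: 5 larvae per well / Read-out basis: visual per-well fluorescence inhibition score / Signal: visual fluorescence microscopy scoring of gall bladder, gut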

Assay [9] can be described thus: loss of swimming-algae plug formation – whole organism, Chlamydomonas reinhardtii, WT vs cilia-less mutant, absorbance, 96-well, primary screen (AID 463189;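 active = inhibition at or above 50% relative to wild type and mutant plate controls; inactive = inhibition below 50%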;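 note: 0% = wild type cc124 cells in DMSO and 100% = ciliumless bld1 mutant cells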). The conditions noted are these: Chlamydomonas reinhardtii gravitaxis, OD600 absorbance, 2 days; at 10 µM; stronger effect = higher value.
Setting [10] is: measured here: cell density z-score.
The mark [11] stands for this setting: measured here: nuclear c-Myc green intensity z-score.
Where [12] appears, read: measured here: nuclear pErk red intensity z-score, stronger effect = higher value.

The source made the active and inactive calls.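 Rule for the calls, unless noted: active = visually confirmed hit in the image check and inhibition above 20%; inconclusive = visually confirmed hit but inhibition not above 20%; inactive = no visual hit in the image check.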

Sequence of Voltage-gated potassium channel subunit beta-2 (Rattus norvegicus) (P62483 whole entry, looked up): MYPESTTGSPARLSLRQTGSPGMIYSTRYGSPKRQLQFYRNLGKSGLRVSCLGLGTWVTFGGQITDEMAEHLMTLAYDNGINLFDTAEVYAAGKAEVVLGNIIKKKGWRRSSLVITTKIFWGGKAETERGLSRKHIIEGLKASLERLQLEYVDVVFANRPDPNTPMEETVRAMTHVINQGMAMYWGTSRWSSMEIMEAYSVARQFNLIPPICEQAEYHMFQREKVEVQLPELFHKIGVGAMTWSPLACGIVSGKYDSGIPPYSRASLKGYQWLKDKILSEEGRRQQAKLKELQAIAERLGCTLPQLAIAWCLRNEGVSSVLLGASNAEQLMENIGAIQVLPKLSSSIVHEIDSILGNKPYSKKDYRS

The term inhibition denotes the drop in the measured response relative to a control, in per cent. Turning to `COC(=O)CC1=C(C(=O)OC)C(c2ccc3c(c2Cl)OCO3)C(C#N)=C(N)O1` (stereo not given), in assay [1], the cell count worked out at 505. The inhibition was -3% (inactive) in [1], -43.9% (inactive) in assay [2], 15% (inactive) in [4] and 21.8% (inactive) in assay [9]. The nuclei count in assay [2] is 146%. The z-score in assay [3] (setting [10]) is 1.11; in assay [3] (setting [11]), -0.928; in assay [3] (setting [12]) it was -0.541. The fluorescence slope in [5] is -0.319 (inactive). Besides, in assay [6], the NADPH fluorescence slope was -2.9e-06 (inactive). The slope in assay [7] is 0.00617 (inactive). Besides, the outcome in assay [8] was inactive.

As for `COc1cc(C2C(C#N)=C(N)Oc3cc(C)n(CCc4ccccc4)c(=O)c32)cc2c1OCO2` (stereo not given), the cell count in assay [1] was 331. For the same molecule, the inhibition in assay [1] was -2.4% (inactive); in assay [2], -42.5% (inactive); in assay [4], 11.4% (inactive); in assay [9], 11.9% (inactive). In addition, in [2], the nuclei count is 165%. For the same molecule, the z-score in [3] (setting [10]) was -0.617; in assay [3] (setting [11]) it was 1.54; in assay [3] (setting [12]), 1.26. Moreover, in assay [5], the fluorescence slope was -0.433 (inactive). Moreover, the NADPH fluorescence slope in [6] is -0.000158 (inactive). The slope in assay [7] was 0.00471 (inactive). The molecule was called inactive in assay [8].

`O=C(CN1C(=O)c2ccccc2C1=O)NCc1ccncc1`: the cell count in [1] is 357. Besides, the inhibition was -6.8% (inactive) in [1], -60.9% (inactive) in [2], -10.6% (inactive) in assay [4] and 31% (inactive) in assay [9]. The molecule also displayed a nuclei count in assay [2] of 167%. The z-score in assay [3] (setting [10]) was 0.341; in assay [3] (setting [11]), -1.51; in assay [3] (setting [12]), 1.76. Moreover, the fluorescence slope in assay [5] is -0.432 (inactive). Further, the NADPH fluorescence slope in assay [6] is -0.000133 (inactive). In addition, in assay [7], the slope is 0.00529 (inactive). In addition, the call in assay [8] was inactive.

As for `CCOc1nc(Oc2cccc(C(=O)O)c2)nc(Oc2cccc(C(=O)O)c2)n1`, the cell count in assay [1] was found to be 627. For the same molecule, the inhibition in assay [1] was -14.8% (inactive); in [2], -46.5% (inactive); in assay [4], -1.12% (inactive); in assay [9], 6.3% (inactive). Moreover, the nuclei count in [2] worked out at 182%. In addition, the z-score was 0.0666 in assay [3] (setting [10]), 0.636 in assay [3] (setting [11]) and -0.0605 in [3] (setting [12]). The fluorescence slope in assay [5] was -0.538 (inactive). Also, the NADPH fluorescence slope in assay [6] is -3.4e-05 (inactive). Further, in assay [7], the slope is 0.00497 (inactive). Moreover, in [8], the molecule was classed as inactive.

On to `c1ccc(-c2nnc3n2N=C(c2ccc4c(c2)OCO4)CS3)nc1`, for which the cell count in assay [1] came to 626. In addition, the inhibition in [1] is -5% (inactive); in assay [2] it was -177% (inactive); in assay [4], -11.5% (inactive); in [9], -7.21% (inactive). The molecule also showed a nuclei count in assay [2] of 144%. The z-score worked out at 0.439 in assay [3] (setting [10]), 0.912 in [3] (setting [11]) and 0.545 in assay [3] (setting [12]). Further, the fluorescence slope in assay [5] is -0.406 (inactive). In addition, the NADPH fluorescence slope in [6] is -0.000131 (inactive). Also, in [7], the slope is 0.00609 (inactive). The outcome in assay [8] was inactive.

Regarding `CSc1nc(N)nc(SCC(=O)CC(=O)OC(C)C)c1C#N`, the cell count in assay [1] came out at 553. In addition, the inhibition is -7.1% (inactive) in assay [1], -118% (inactive) in [2], 16.8% (inactive) in [4] and 11.6% (inactive) in assay [9]. Moreover, the nuclei count in [2] was found to be 212%. The z-score is 0.352 in [3] (setting [10]), -0.157 in assay [3] (setting [11]) and -2.15 in assay [3] (setting [12]). Also, the fluorescence slope in assay [5] was -0.372 (inactive). For the same molecule, the NADPH fluorescence slope in assay [6] is -4.1e-07 (inactive). The slope in assay [7] was 0.00422 (inactive). The molecule was classed as inactive in assay [8].

As for `COCCn1c(N)c(C(=O)NCC2CCCO2)c2nc3ccccc3nc21` (stereo not given), in assay [1], the cell count amounted to 564. The inhibition in [1] is -8.3% (inactive); in assay [2] it was -74.5% (inactive); in [4], -11.5% (inactive); in assay [9], 26.2% (inactive). The same molecule had a nuclei count in assay [2] of 106%. The values for the z-score in [3] (setting [10]), in assay [3] (setting [11]) and in assay [3] (setting [12]) were 0.365, -2.02 and 0.128, respectively. Moreover, in assay [5], the fluorescence slope is -0.0102 (inactive). Further, the NADPH fluorescence slope in assay [6] was 7e-06 (inactive). In addition, the slope in assay [7] is 0.00477 (inactive). Moreover, the molecule was called inactive in assay [8].

For the molecule `CCOC(=O)c1c(C)n(C)c2ccc(OC)c(NC(=O)c3cccs3)c12`, in assay [1], the cell count was determined as 361. Further, the inhibition in [1] is -4.3% (inactive); in assay [2] it was -0.3% (inactive); in assay [4] it was -4.59% (inactive); in assay [9], -6.67% (inactive). The same molecule yielded a nuclei count in [2] of 151%. Besides, the z-score in assay [3] (setting [10]) is -1.28; in assay [3] (setting [11]), 0.0285; in [3] (setting [12]), 0.397. In addition, the fluorescence slope in [5] was -0.424 (inactive). For the same molecule, the NADPH fluorescence slope in [6] is -0.00012 (inactive). Also, in assay [7], the slope is 0.00568 (inactive). In addition, the molecule was classed as inactive in [8].

`CCOC(=O)C1Cc2c([nH]c3ccccc23)C(C)N1` (stereo not given): in assay [1], the cell count turned out to be 640. For the same molecule, the inhibition in assay [1] is -12.2% (inactive); in assay [2] it was -61.9% (inactive); in assay [4] it was -18.6% (inactive); in assay [9] it was -12.3% (inactive). This molecule yielded a nuclei count in assay [2] of 176%. Also, the figures for the z-score in assay [3] (setting [10]), in [3] (setting [11]) and in assay [3] (setting [12]) were -0.293, -0.384 and -0.135, respectively. For the same molecule, in assay [5], the fluorescence slope is -0.422 (inactive). Moreover, in [6], the NADPH fluorescence slope is -5.9e-05 (inactive). Moreover, in assay [7], the slope is 0.00514 (inactive). Further, in [8], the outcome was inactive.

Turning to `O=C(O)C1CCCCN1S(=O)(=O)c1cccc2nsnc12` (stereo not given), the cell count in assay [1] came to 488. Moreover, the inhibition was 9.4% (inactive) in [1], -8.1% (inactive) in assay [2], -6.06% (inactive) in [4] and -16.5% (inactive) in [9]. In assay [2], this molecule displayed a nuclei count of 93.9%. For the same molecule, the z-score in assay [3] (setting [10]) was -0.854; in assay [3] (setting [11]), 0.334; in assay [3] (setting [12]), -0.543. Further, the fluorescence slope in assay [5] is -0.498 (inactive). The NADPH fluorescence slope in [6] was -3.9e-05 (inactive). For the same molecule, in assay [7], the slope was 0.0076 (inactive). Further, the outcome in assay [8] was inactive.

The record behind these values is PubChem BioAssay.
